Source: publication PMC3806199 (Nature communications, 2013)
Bridge positions count the residues as written; N and C are the ends. Ends that are not written are not given here.

Experiments:
interscapular BAT = experiment: FDG PET/CT imaging of BAT metabolic activity; format: in vivo, mouse; conditions: versus cold-acclimated mice
BAT = experiment: NIR fluorescence imaging; format: in vivo, mouse; conditions: 100 nmol iv, 1 hr, IRDye800 conjugate
In short: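 Subjects were 6-week-old C57BL/6 males, n=3 per group, with experiments done twice. Mice were pre-housed at 6 °C or RT, with propranolol where indicated. IRDye800-conjugated test peptide or a control WAT-homing peptide was given i.v. and circulated 1 h. Interscapular BAT and i.p. WAT were resected and imaged by NIR fluorescence with 785 nm laser excitation. Data are mean ± s.e.m.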

OC[C@H]1O[C@@H](O)[C@H]([18F])[C@@H](O)[C@@H]1O [FDG, fluorine-18 deoxyglucose]
reduction in FDG uptake by BAT as a result of warm-acclimation (interscapular BAT): 1.7 fold

CC(C)NCC(O)COc1cccc2ccccc12 (stereo not drawn) [propranolol]
reduction in FDG uptake by BAT, warm-acclimation combined with propranolol treatment (interscapular BAT; propranolol ip 5 mg/kg): 4.1 fold

CKGGRAKDC (disulfide 1-9 (inferred))
accumulation in WAT and BAT (resected tissues) (BAT): accumulation in WAT, but not in BAT
